pIC50: −log10 of the molar value.
How the values were obtained:
[1] = test system: MCF7R; assay: Growth inhibition of human mammary carcinoma 180 fold resistant to doxorubicin (MCF-7-R) cell line; type: functional, cell-based
[2] = test system: A549; assay: Growth inhibition of human non-small-lung carcinoma (A549) cell line; type: functional, cell-based
[3] = Ratio of growth inhibition (IC50) of MCF7-R / MCF-7 cell lines; type: functional, Homo sapiens
[4] = test system: HT-29; assay: Growth inhibition of human colon carcinoma (HT-29) cell line; type: functional, cell-based
Summary of the method: (§1)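 Cells seeded at 400/well, attached overnight, grown in RPMI-1640 with 5% fetal bovine serum and 5% Nu Serum. Taxanes in DMSO, diluted in medium, 72 h exposure, triplicate wells. Fixed with ice-cold 50% TCA (1 h, 4 °C), stained with 0.4% sulforhodamine B, dye dissolved in 10 mM Tris (pH 10.5), OD 570 nm. IC50 from sigmoid-Emax nonlinear regression, weighted by reciprocal squared predicted effect.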

[5] = test system: A121; assay: Growth inhibition of human ovarian carcinoma (A121) cell line; type: functional, cell-based; summary of the method: as §1
[6] = test system: MCF7; assay: Growth inhibition of human mammary carcinoma (MCF-7) cell line; type: functional, cell-based; summary of the method: as §1

Compound	pIC50 [1]	pIC50 [2]	pIC50 [4]	pIC50 [6]	Ratio [3]	pIC50 [5]
CC(=O)O[C@@]12CO[C@@H]1C[C@H](O)[C@@]1(C)C(=O)[C@H](O)C3=C(C)[C@@H](OC(=O)[C@H](O)[C@@H](NC(=O)OC(C)(C)C)c4ccccc4)[C@H](O)[C@@](O)([C@@H](OC(=O)c4ccccc4)C12)C3(C)C (stereo not given in full)	< 6.00	–	–	–	–	–
CC(=O)O[C@H]1C(=O)[C@@]2(C)C([C@H](OC(=O)c3ccccc3)[C@]34OC(=O)O[C@H]3[C@H](OC(=O)[C@H](O)[C@@H](NC(=O)OC(C)(C)C)c3ccco3)C(C)=C1C4(C)C)[C@]1(OC(C)=O)COC1C[C@@H]2O (stereo not given in full)	7.31	9.30	9.22	9.30	96	9.40
CC(=O)O[C@@]12COC1C[C@H](O)[C@@]1(C)C(=O)[C@H](O)C3=C(C)[C@@H](OC(=O)[C@H](O)[C@@H](NC(=O)OC(C)(C)C)c4ccco4)[C@@H]4OC(=O)O[C@]4([C@@H](OC(=O)c4ccccc4)C21)C3(C)C (stereo not given in full)	6.87	9.30	9.22	9.30	270	9.40
CCC[C@H](NC(=O)OC(C)(C)C)[C@@H](O)C(=O)O[C@@H]1C(C)=C2[C@@H](O)C(=O)[C@@]3(C)C([C@H](OC(=O)c4ccccc4)[C@@]4(OC(=O)O[C@@H]14)C2(C)C)[C@]1(OC(C)=O)COC1C[C@@H]3O (stereo not given in full)	6.58	8.36	8.42	8.38	92	8.68
CC(=O)O[C@@]12COC1C[C@H](O)[C@@]1(C)C(=O)[C@H](O)C3=C(C)[C@@H](OC(=O)[C@H](O)[C@@H](NC(=O)c4ccccc4)c4ccccc4)[C@@H]4OC(=O)O[C@]4([C@@H](OC(=O)c4ccccc4)C21)C3(C)C (stereo not given in full)	< 6.00	7.48	7.62	7.96	–	6.98
CC(=O)O[C@@]12COC1C[C@H](O)[C@@]1(C)C(=O)[C@H](O)C3=C(C)[C@@H](OC(=O)[C@H](O)[C@@H](NC(=O)OC(C)(C)C)c4ccccc4)[C@@H]4OC(=O)O[C@]4([C@@H](OC(=O)c4ccccc4)C21)C3(C)C (stereo not given in full)	6.27	8.68	8.74	8.74	302	8.21
CC(=O)O[C@@]12COC1C[C@H](O)[C@@]1(C)C(=O)[C@H](O)C3=C(C)[C@@H](OC(=O)[C@H](O)[C@H](CC(C)(C)C)NC(=O)OC(C)(C)C)[C@@H]4OC(=O)O[C@]4([C@@H](OC(=O)c4ccccc4)C21)C3(C)C (stereo not given in full)	< 6.00	7.29	7.28	7.32	–	6.97
CC(=O)O[C@@]12COC1C[C@H](O)[C@@]1(C)C(=O)[C@H](O)C3=C(C)[C@@H](OC(=O)[C@H](O)[C@H](CC(C)C)NC(=O)OC(C)(C)C)[C@@H]4OC(=O)O[C@]4([C@@H](OC(=O)c4ccccc4)C21)C3(C)C (stereo not given in full)	6.41	8.74	8.47	8.57	–	9.00
CCCCCC(=O)N[C@@H](c1ccccc1)[C@@H](O)C(=O)O[C@@H]1C(C)=C2[C@@H](O)C(=O)[C@@]3(C)C([C@H](OC(=O)c4ccccc4)[C@@]4(OC(=O)O[C@@H]14)C2(C)C)[C@]1(OC(C)=O)COC1C[C@@H]3O (stereo not given in full)	< 6.00	6.41	6.80	7.89	–	6.48
CCC[C@H](NC(=O)OC(C)(C)C)[C@@H](O)C(=O)O[C@@H]1C(C)=C2[C@@H](OC(C)=O)C(=O)[C@@]3(C)C([C@H](OC(=O)c4ccccc4)[C@@]4(OC(=O)O[C@@H]14)C2(C)C)[C@]1(OC(C)=O)COC1C[C@@H]3O (stereo not given in full)	6.70	8.33	8.32	8.34	44	8.64

The next lines start with results.

pIC50 [1]	pIC50 [2]	pIC50 [4]	pIC50 [6]	Compound	Ratio [3]	pIC50 [5]
7.48	9.22	8.92	9.40	CC(=O)O[C@@]12COC1C[C@H](O)[C@@]1(C)C(=O)[C@H](OC(=O)N(C)C)C3=C(C)[C@@H](OC(=O)[C@H](O)[C@H](C=C(C)C)NC(=O)OC(C)(C)C)[C@@H]4OC(=O)O[C@]4([C@@H](OC(=O)c4ccccc4)C21)C3(C)C (stereo not given in full)	83	9.15
6.49	7.74	7.80	8.49	CCCCCC(=O)N[C@@H](C=C(C)C)[C@@H](O)C(=O)O[C@@H]1C(C)=C2[C@@H](OC(=O)C3CC3)C(=O)[C@@]3(C)C([C@H](OC(=O)c4ccccc4)[C@@]4(OC(=O)O[C@@H]14)C2(C)C)[C@]1(OC(C)=O)COC1C[C@@H]3O (stereo not given in full)	100	7.92
6.86	7.60	7.55	8.68	C/C=C/C(=O)O[C@H]1C(=O)[C@@]2(C)C([C@H](OC(=O)c3ccccc3)[C@]34OC(=O)O[C@H]3[C@H](OC(=O)[C@H](O)[C@H](C=C(C)C)NC(=O)CCCCC)C(C)=C1C4(C)C)[C@]1(OC(C)=O)COC1C[C@@H]2O (stereo not given in full)	65	7.77
6.53	8.26	8.29	8.77	CCCCCC(=O)N[C@@H](C=C(C)C)[C@@H](O)C(=O)O[C@@H]1C(C)=C2[C@@H](OC(=O)N(C)C)C(=O)[C@@]3(C)C([C@H](OC(=O)c4ccccc4)[C@@]4(OC(=O)O[C@@H]14)C2(C)C)[C@]1(OC(C)=O)COC1C[C@@H]3O (stereo not given in full)	–	8.32
7.77	9.30	8.82	9.40	C/C=C/C(=O)O[C@H]1C(=O)[C@@]2(C)C([C@H](OC(=O)c3ccccc3)[C@]34OC(=O)O[C@H]3[C@H](OC(=O)[C@H](O)[C@H](C=C(C)C)NC(=O)OC(C)(C)C)C(C)=C1C4(C)C)[C@]1(OC(C)=O)COC1C[C@@H]2O (stereo not given in full)	43	9.10

Source: ChEMBL document CHEMBL1130282, “Syntheses and structure-activity relationships of taxoids derived from 14 beta-hydroxy-10-deacetylbaccatin III” (J Med Chem, 1997)
